RAD54 inh – inhibitors of human RAD54 branch migration; Q92698; hit rate 0.14% among 360,000; RAD54 Holliday junction branch migration, FAM/BHQ fluorescence; AID 602329; inhibition, % at 10.4 µM;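 active = mean normalized replicate activity at least 40 and at least half of replicates scoring 40 or more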;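 note: 0% = median of neutral control wells and 100% = median of positive control wells; inhibitors cause a drop in the FAM fluorescence signal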
Target sequence (Q92698 whole entry, looked up): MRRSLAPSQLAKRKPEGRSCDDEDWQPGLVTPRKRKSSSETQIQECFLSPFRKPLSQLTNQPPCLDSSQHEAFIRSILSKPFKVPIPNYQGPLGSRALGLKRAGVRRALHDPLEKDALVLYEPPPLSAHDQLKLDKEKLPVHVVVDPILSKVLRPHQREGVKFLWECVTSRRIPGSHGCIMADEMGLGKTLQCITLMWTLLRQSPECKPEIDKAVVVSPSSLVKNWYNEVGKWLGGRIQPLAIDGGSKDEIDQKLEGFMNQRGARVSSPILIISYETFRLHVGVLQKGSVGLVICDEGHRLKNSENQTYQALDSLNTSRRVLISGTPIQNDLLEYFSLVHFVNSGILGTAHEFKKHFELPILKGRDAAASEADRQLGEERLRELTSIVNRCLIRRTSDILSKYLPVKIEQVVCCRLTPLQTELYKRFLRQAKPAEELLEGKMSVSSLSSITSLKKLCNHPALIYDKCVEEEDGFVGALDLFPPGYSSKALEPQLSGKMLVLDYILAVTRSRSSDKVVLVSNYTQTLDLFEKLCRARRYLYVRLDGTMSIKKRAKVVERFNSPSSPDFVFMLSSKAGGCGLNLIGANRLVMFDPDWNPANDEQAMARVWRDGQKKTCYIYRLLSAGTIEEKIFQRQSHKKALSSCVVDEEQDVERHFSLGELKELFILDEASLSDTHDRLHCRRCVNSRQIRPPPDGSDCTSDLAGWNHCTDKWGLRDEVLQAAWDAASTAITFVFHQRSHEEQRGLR
UBC13 polyUb – human UBC13 polyubiquitination inhibition. P61088. UBC13 polyubiquitin chain formation, TR-FRET. inhibition, % at 20 µM. hit rate 0.47% among 330,000. AID 485273; in the data active = inhibition above about 45%, passing the limit was not always enough
DNA FID counter – fluorescent intercalator displacement, NS3 helicase counter-screen. inhibition, % at 7.9 µM. DNA fluorescent intercalator displacement, fluorescence. AID 1845. hit rate 0.17% among 290,000; in the data active = inhibition above about 37%;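 note: 0% = vehicle and 100% = reference compound; higher means more ethidium bromide displaced from hairpin DNA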
Neddyl block – cullin neddylation inhibition | calls only at 25 µM | TR-FRET cullin neddylation, biochemical | hit rate 0.58% among 360,000; in the data active = inhibition above about 36%
Apaf-1 inh – inhibitors of human Apaf-1 apoptosome. O14727. reconstituted apoptosome caspase-3 activity, DEVD-Rh110 fluorescence. inhibition, % at 20 µM. hit rate 0.71% among 330,000. AID 489030; active = inhibition of at least 40% at 20 µM;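 note: plate controls were DMSO wells for no effect and DEVD-CHO caspase inhibitor wells for full effect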
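Assay system: Apoptosome proteins | Medium: pH 7.5 Hepes buffer with CHAPS, BSA, DTT | Also added: Cytochrome c and DEVD-Rh110 substrate | Times: 30 min plus 50 min, RT | Detection: Rhodamine 110 fluorescence at Ex 480/Em 540 nm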
RAD52 inh – RAD52 (human) annealing inhibition | P43351 | recombinant RAD52 DNA annealing, FRET fluorescence | inhibition, % at 18.7 µM | hit rate 0.46% among 360,000 | AID 651710;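 active = every replicate showing at least 50% inhibition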
The depositor's hits bear a star; i = inactive; . = no result given; + = active, no number; ! = not confirmed by another sample. In the library only some 1.6% were active in any assay of this set; here they are far more common.

SMILES | RAD54 inh | UBC13 polyUb | DNA FID counter | Neddyl block | Apaf-1 inh | RAD52 inh
CC(C)[C@H](CO)Nc1nc(Nc2ccc(Cl)c(C(=O)O)c2)c2ncn(C(C)C)c2n1 | -1 | 3 | . | i | 44* | -5
O=C(C[n+]1cc(-c2ccccc2)n2c1CCCCC2)c1ccc(Br)cc1 | . | 16 | 42* | i | -4 | 3
O=C(NC(=S)NNC(=O)c1cnccn1)c1ccc(Cl)cc1 | . | -15 | -4 | + | -20 | -19
N#Cc1c2c(c(-n3cnc4ccccc43)n3c1nc1ccccc13)CCC2 | 1 | 0 | -2 | i | 45* | .
COc1ccc2c3c(n(C)c2c1)[C@H](CO)NCC31CCN(CC2CCCC2)CC1 | . | . | . | . | . | 38
CCCCC(=O)Nc1cc(-c2nc3ncccc3o2)ccc1C | 5 | -2 | -8 | i | -17 | -8
Cc1ccc(S(=O)(=O)Nc2nc3ccccc3nc2NCC2CCCO2)c(C)c1 (stereo not given) | . | 10 | -40 | + | -15 | 5
CC(=O)N(CCCc1ccc(C(C)(C)C)cc1)CCCN(C)C | . | 3 | 38* | i | -5 | .
Cc1cc(C)c(S(=O)(=O)N2CCN(CCN3C(=O)c4cccc5cccc(c45)C3=O)CC2)cc1[N+](=O)[O-] | . | . | 2 | . | . | .
CN(C)C(=O)C[C@H]1C=C[C@@H](NC(=O)C2CCOCC2)[C@@H](CO)O1 | . | . | . | . | . | 5
CN1C(=O)c2cc(NC(=O)c3cccs3)ccc2OC[C@@H]2O[C@H](CC(=O)NCCN3CCCCC3)CC[C@H]21 | -5 | . | . | . | . | 9
COCC#Cc1ccc([C@@H]2[C@@H](CO)N3CCCCN(C(=O)CN(C)C)C[C@@H]23)cc1 | 8 | . | . | . | . | -10
C[C@@H]1CCCCO[C@H](CN(C)S(=O)(=O)c2ccccc2)[C@@H](C)CN([C@@H](C)CO)C(=O)c2cc(NC(=O)Nc3ccccc3)ccc2O1 | -1 | . | . | . | . | -38
C=CCn1c(N)c(C(=O)OC(C)(C)C)c2nc3ccccc3nc21 | 19 | 1 | -14 | . | 67* | .
CN1C(=O)c2cc(NS(=O)(=O)c3cccc(F)c3)ccc2OC[C@H]2O[C@H](CC(=O)O)CC[C@H]21 | 2 | . | . | . | . | 11
Cc1ccc(Cc2c(C)c(C#N)c3[nH]c4ccccc4n3c2=O)cc1 | 3 | 3 | 0 | . | 6 | -38
CCN(CC)CCN(C(=O)CCS(=O)(=O)c1ccccc1)c1nc2cc(C)cc(C)c2s1 | -3 | 9 | 14 | i | 35 | -1
COc1ccc2c3c([nH]c2c1)[C@@H](CO)N(Cc1nccs1)CC31CCN(Cc2cncnc2)CC1 | . | . | . | . | . | 50*
O=c1c(C(c2c(O)nc3n(c2=O)CCS3)c2cccc3ccccc23)c(O)nc2n1CCS2 | 54* | -9 | -2 | i | 8 | .
CCOC(=O)C1=C(C)NC(C)=C(C(=O)OCC)C1C(=O)OCC(=O)NC | 3 | 6 | -22 | i | -13 | -20
Cc1ccc(N=Cc2cccc(O)c2O)c(C)c1 | 6 | -6 | 5 | i | 93* | .
CCN1CCN(Cc2ccc(NC(=O)c3ccc(C)c(NC(=O)c4ccc5n[nH]nc5c4)c3)cc2C(F)(F)F)CC1 | 1 | -9 | . | i | 1 | -11
Cc1ccc(NC(=S)N(CCCN(C)C)Cc2cc3cc4c(cc3[nH]c2=O)OCO4)cc1 | . | 7 | 38* | i | 6 | -7
CN(C)C(=O)[C@@H]1[C@@H](CO)[C@@H]2Cn3c(cccc3=O)[C@@H]2N1C(=O)C1CCCC1 | . | . | . | . | . | -7
CNc1cncc(C(=O)O)c1 | . | 10 | 2 | + | -6 | -6
SMILES | RAD54 inh | UBC13 polyUb | DNA FID counter | Neddyl block | Apaf-1 inh | RAD52 inh
Fc1cccc(CN2[C@@H]3CNC[C@H]2C3c2ccc(-c3cccc(F)c3)cc2)c1 (stereo not given in full) | . | . | . | . | . | 51*!
N#Cc1ccc(C23CC4(C2)[C@H](CN(CC2CCCCC2)[C@@H]4c2ccccc2)C3c2ccc(C(F)(F)F)cc2)cc1 (stereo not given in full) | . | 4 | . | . | 42* | .
CCC(=O)N[C@@H]1CC[C@@H](CCn2cc(C3CC3)nn2)O[C@@H]1CO | 0 | . | . | . | . | 4
C[C@@H]1CN([C@@H](C)CO)C(=O)c2cccc(NC(=O)CCCCCC(=O)Nc3ccccc3N)c2O[C@H]1CN(C)C(=O)Nc1ccc(F)cc1 | . | . | . | . | . | -16
C[C@@H]1CN([C@H](C)CO)C(=O)c2cc(NC(=O)C3CCCCC3)ccc2O[C@@H]1CN(C)S(C)(=O)=O | 2 | . | . | . | . | -6
O=S(=O)(c1ccccc1)N1[C@@H]2CNC[C@H]1C2c1ccc(/C=C/c2ccccc2)cc1 (stereo not given in full) | . | . | . | . | . | 49
C[C@@H]1CCCCO[C@H](CN(C)S(=O)(=O)c2cccs2)[C@@H](C)CN([C@@H](C)CO)C(=O)c2cc(NS(=O)(=O)c3ccc(F)cc3)ccc2O1 | 4 | . | . | . | . | 14
CO[C@@H]1CN(C)C(=O)c2ccc(NC(C)=O)cc2OC[C@@H](C)N(Cc2cncnc2)C[C@@H]1C | 3 | . | . | . | . | .
C[C@@H]1CN([C@@H](C)CO)C(=O)Cc2cc(NS(=O)(=O)c3cccs3)ccc2O[C@H]1CN(C)Cc1ccc(Cl)c(Cl)c1 | -2 | . | . | . | . | 51*
CC(=O)N(C)C[C@H]1Oc2ncc(C#Cc3cccnc3)cc2C(=O)N([C@H](C)CO)C[C@H]1C | -1 | . | . | . | . | 19
O=C(N[C@@H](Cc1ccccc1)C(=O)O)c1ccc(C(F)(F)F)cc1 | -4 | 2 | -6 | i | -15 | -3
CN1C(=O)/C(=C/c2ccc(C(=O)Nc3ccc(O)cc3C(=O)O)cc2)SC1=S | -11 | -38 | 39* | i | 35 | 7
CN(C)CCNC(=O)/C(=C/c1ccc(-c2ccc(Cl)cc2)o1)NC(=O)c1ccccc1 | 25 | . | 22 | i | . | .
Cc1cccn2c(=O)c3cc(C(=O)NC4CCCCC4)c(=N)n(Cc4ccccc4)c3nc12 | 3 | 20 | 2 | . | 57* | -45
Cc1noc(C)c1NC(=O)Nc1ccc2c(c1)C(=O)N([C@H](C)CO)C[C@H](C)[C@@H](CN(C)Cc1ccc3c(c1)OCO3)O2 | 3 | . | . | . | . | -4
O=C(C[C@H]1CC[C@H](NC(=O)Nc2ccccc2F)[C@H](CO)O1)NCc1ccc(-c2ccccc2)cc1 | . | . | . | . | . | 3
Cc1cccc(N(C(=O)c2snc(C(N)=O)c2N)C(C(=O)NCC2CCCO2)c2ccc3ncccc3c2)c1 (stereo not given) | 2 | 41 | -36 | + | 16 | -11
CCCN(C)C[C@@H]1Oc2cc(C#CCC(C)C)ccc2S(=O)(=O)N([C@@H](C)CO)C[C@@H]1C | 2 | . | . | . | . | 51*
CCCCCCCC/C=C\CCCCCCCC(=O)O | . | 8 | . | i | 3 | -11
